How the values were obtained:
[1] = biological target: Excitatory amino acid transporter 1 (Homo sapiens, UniProt P43003); experiment: Inhibition of [3H]-D-aspartate uptake at human EAAT1 expressed in HEK293 cells after 6 mins by scintillation counting
Summary of the method: (§1)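 Each transporter subtype stably expressed in its own HEK293 cell line. Inhibitor potency measured as block of [³H]-D-aspartate uptake into these cells and reported as IC₅₀ values.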

[2] = biological target: T1, Excitatory amino acid transporter 3 (Homo sapiens, UniProt P43005); experiment: Inhibition of [3H]-D-aspartate uptake at human EAAT3 expressed in HEK293 cells after 6 mins by scintillation counting; summary of the method: as §1
T1 sequence (P43005 whole entry): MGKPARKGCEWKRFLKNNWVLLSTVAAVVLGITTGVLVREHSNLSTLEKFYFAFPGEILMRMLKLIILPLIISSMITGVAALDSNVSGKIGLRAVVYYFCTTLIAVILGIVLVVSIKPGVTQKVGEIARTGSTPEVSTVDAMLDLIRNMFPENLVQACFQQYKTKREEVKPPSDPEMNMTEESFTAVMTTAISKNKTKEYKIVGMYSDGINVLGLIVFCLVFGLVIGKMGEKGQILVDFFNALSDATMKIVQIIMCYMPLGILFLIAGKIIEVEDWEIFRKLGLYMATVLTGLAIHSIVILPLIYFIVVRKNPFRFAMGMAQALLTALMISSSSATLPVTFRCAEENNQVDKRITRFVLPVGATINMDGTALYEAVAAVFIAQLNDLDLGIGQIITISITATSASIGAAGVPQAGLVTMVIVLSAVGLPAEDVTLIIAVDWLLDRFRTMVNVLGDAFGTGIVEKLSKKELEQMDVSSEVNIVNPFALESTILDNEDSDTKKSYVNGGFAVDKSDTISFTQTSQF

[3] = biological target: Excitatory amino acid transporter 2 (Homo sapiens, UniProt P43004); experiment: Inhibition of [3H]-D-aspartate uptake at human EAAT2 expressed in HEK293 cells after 6 mins by scintillation counting; summary of the method: as §1
Sequence of Excitatory amino acid transporter 2 (P43004 whole entry): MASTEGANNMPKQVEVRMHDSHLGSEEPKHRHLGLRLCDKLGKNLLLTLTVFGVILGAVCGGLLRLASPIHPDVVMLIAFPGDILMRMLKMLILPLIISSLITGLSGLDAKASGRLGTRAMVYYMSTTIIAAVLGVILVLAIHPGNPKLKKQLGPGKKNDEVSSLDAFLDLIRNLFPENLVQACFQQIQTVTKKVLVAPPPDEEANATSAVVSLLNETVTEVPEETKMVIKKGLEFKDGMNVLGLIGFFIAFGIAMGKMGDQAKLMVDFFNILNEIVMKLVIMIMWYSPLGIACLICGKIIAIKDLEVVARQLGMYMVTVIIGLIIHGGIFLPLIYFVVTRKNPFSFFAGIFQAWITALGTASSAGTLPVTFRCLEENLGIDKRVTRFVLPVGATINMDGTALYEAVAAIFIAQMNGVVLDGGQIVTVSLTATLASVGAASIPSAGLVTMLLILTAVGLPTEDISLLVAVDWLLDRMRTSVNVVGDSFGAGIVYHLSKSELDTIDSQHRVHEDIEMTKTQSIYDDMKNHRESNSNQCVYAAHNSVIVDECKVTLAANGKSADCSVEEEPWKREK

Sequence of Excitatory amino acid transporter 1 (P43003 whole entry): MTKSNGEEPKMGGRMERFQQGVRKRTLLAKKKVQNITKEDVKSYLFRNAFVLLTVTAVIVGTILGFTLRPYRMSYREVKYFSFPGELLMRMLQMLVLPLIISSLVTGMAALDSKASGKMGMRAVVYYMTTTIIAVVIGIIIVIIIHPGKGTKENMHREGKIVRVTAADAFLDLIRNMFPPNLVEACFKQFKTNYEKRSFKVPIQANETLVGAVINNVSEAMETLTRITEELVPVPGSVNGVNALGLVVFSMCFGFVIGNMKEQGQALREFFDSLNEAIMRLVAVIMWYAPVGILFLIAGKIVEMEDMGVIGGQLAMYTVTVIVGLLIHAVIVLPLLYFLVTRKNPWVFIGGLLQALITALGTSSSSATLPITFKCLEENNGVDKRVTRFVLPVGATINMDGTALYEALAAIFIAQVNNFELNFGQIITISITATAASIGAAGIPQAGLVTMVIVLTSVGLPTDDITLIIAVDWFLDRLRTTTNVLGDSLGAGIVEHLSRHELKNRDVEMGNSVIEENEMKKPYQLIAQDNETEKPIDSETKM

Structure (SMILES) | IC50 [1] | IC50 [2] | IC50 [3]
CCN(CC)c1ccc2c(C)c(-c3ccc(C4C5=C(CC(c6ccccc6)CC5=O)OC(=N)C4C#N)cc3)c(=O)oc2c1 (configuration not stated) | > 316 µM | > 300 µM | > 300 µM
COc1ccc2c(C)c(-c3ccc(C4C5=C(CC(c6ccccc6)CC5=O)OC(=N)C4C#N)cc3)c(=O)oc2c1 (configuration not stated) | > 316 µM | > 300 µM | > 300 µM
CCN(CC)c1ccc2c(C3C4=C(CC(c5cccc6ccccc56)CC4=O)OC(=N)C3C#N)cc(=O)oc2c1 (configuration not stated) | > 316 µM | > 300 µM | > 300 µM
COc1ccc2c(C3C4=C(CC(c5ccccc5)CC4=O)OC(=N)C3C#N)cc(=O)oc2c1 (configuration not stated) | > 316 µM | > 300 µM | > 300 µM

From BindingDB's records for doi:10.1016/j.bmc.2012.09.049 (University of Copenhagen, 2012)
